Source: ChEMBL document CHEMBL3826920, “Solution-phase microwave assisted parallel synthesis, biological evaluation and in silico docking studies of N,N'-disubstituted thioureas derived from 3-chlorobenzoic acid” (Bioorg Med Chem, 2016)

Tests used:
Urease = Urease (Canavalia ensiformis, UniProt P07374); test: Inhibition of jack bean urease using urea as substrate assessed as reduction in ammonia production after 30 mins by indophenol method
Summary of the method: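 Compounds were first screened, and those giving at least 50% inhibition went on to dose-response testing. For each, 7–9 serial dilutions were made in assay buffer, and curves were run under the same conditions as the initial screen.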

NCI-H157 = test: Growth inhibition of human NCI-H157 cells at 100 uM after 48 hrs by SRB assay; type: functional; conditions: NCI-H157, 48 h, read-out: GI
Summary of the method: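 H-157 cells seeded at 10⁴ cells per well and grown at 37 °C under 5% CO₂ to a monolayer within 24 h. Compound added, with a vincristine standard and a cells-plus-media blank, for 48 h. Cells fixed in 50% ice-cold TCA (4 °C, 1 h), washed 5× with PBS, stained with 0.4% w/v SRB in 1% acetic acid (30 min, RT), rinsed, and dye solubilized in 10 mM Tris base. A490 read minus A630 background; triplicate.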

[1] = molecular target: Urease (Canavalia ensiformis) (UniProt P07374); test: Inhibition of jack bean urease using urea as substrate assessed as reduction in ammonia production at 1 mM after 30 mins by indophenol method
Chain of Urease (Canavalia ensiformis) (P07374 whole entry, looked up): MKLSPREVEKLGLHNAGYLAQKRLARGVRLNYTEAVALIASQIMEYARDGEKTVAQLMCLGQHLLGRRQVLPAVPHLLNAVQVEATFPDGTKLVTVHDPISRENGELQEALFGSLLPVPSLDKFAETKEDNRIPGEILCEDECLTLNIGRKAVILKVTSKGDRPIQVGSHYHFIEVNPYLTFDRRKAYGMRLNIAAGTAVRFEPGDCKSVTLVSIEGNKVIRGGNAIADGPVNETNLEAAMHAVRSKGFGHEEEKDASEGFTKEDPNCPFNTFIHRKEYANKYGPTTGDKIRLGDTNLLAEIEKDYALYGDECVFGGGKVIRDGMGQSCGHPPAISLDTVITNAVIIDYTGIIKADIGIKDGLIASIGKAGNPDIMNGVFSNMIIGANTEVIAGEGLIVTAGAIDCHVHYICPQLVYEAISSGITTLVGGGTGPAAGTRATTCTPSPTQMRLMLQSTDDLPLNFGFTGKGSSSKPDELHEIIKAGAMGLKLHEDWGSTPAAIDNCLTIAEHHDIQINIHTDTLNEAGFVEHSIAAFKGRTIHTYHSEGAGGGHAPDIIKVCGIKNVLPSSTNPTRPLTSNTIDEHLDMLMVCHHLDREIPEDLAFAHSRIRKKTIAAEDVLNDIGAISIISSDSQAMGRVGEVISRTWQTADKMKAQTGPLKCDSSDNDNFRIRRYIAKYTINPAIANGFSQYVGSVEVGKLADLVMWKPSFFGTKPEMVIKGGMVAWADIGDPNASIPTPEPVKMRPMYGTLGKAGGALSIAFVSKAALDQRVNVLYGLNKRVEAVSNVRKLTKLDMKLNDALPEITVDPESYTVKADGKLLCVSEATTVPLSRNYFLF

Chain of Urease (P07374 whole entry): as the sequence (P07374 whole entry, looked up) above

| SMILES | IC50 (Urease) | inhibition of growth at 100 µM (NCI-H157) | inhibition [1] |
| --- | --- | --- | --- |
| O=C(NC(=S)Nc1ccccc1)c1cccc(Cl)c1 | 3.24 µM | 45.2% |  |
| O=C(NC(=S)Nc1cccc(Br)c1)c1cccc(Cl)c1 | 20.1 µM | 32.4% |  |
| CCCCc1ccc(NC(=S)NC(=O)c2cccc(Cl)c2)cc1 |  | 47.7% | 36.9% |
| O=C(NC(=S)N(C1CCCCC1)C1CCCCC1)c1cccc(Cl)c1 |  | 47.8% | 29.9% |
| O=C(NC(=S)Nc1ccccc1[N+](=O)[O-])c1cccc(Cl)c1 | 8.59 µM | 36.4% |  |
| O=C(NC(=S)Nc1ccc(Cl)cc1)c1cccc(Cl)c1 | 11.7 µM | 52.6% |  |
| O=C(NC(=S)Nc1ccc(Br)cc1Br)c1cccc(Cl)c1 | 6.32 µM | 38.2% |  |
| O=C(NC(=S)Nc1cc(Cl)c(Cl)cc1Cl)c1cccc(Cl)c1 | 7.41 µM | 43.3% |  |
| O=C(NC(=S)Nc1ccc(C(F)(F)F)cc1)c1cccc(Cl)c1 | 7.04 µM | 44.6% |  |
| O=C(NC(=S)Nc1c(Cl)cc(Cl)cc1Cl)c1cccc(Cl)c1 | 3.64 µM | 60.9% |  |
| O=C(NC(=S)Nc1nc2ccccc2s1)c1cccc(Cl)c1 |  | 48.8% | 27.9% |
| O=C(NC(=S)Nc1cccc(Cl)c1Cl)c1cccc(Cl)c1 | 1.92 µM | 50.7% |  |
| O=C(NC(=S)Nc1cc(Cl)ccc1Cl)c1cccc(Cl)c1 | 9.72 µM | 46.6% |  |
| O=C(NC(=S)NCc1ccccc1Cl)c1cccc(Cl)c1 |  | 27.6% | 27.4% |
| COc1ccccc1NC(=S)NC(=O)c1cccc(Cl)c1 | 3.79 µM | 42.8% |  |
| O=C(NC(=S)Nc1cc(Cl)cc(Cl)c1)c1cccc(Cl)c1 | 6.53 µM | 48.5% |  |
| O=C(NC(=S)NC1CCCCC1)c1cccc(Cl)c1 | 14.3 µM | 48.5% |  |
| O=C(NC(=S)Nc1c(Cl)c(Cl)cc(Cl)c1Cl)c1cccc(Cl)c1 |  | 45.5% | 32.7% |
| O=C(NC(=S)NCc1ccccc1)c1cccc(Cl)c1 | 16.4 µM | 40.5% |  |

| SMILES | IC50 (Urease) | inhibition of growth at 100 µM (NCI-H157) | inhibition [1] |
| --- | --- | --- | --- |
| O=C(NC(=S)Nc1c(Cl)cccc1Cl)c1cccc(Cl)c1 | 5.38 µM | 42.2% |  |
| CCc1cccc(CC)c1NC(=S)NC(=O)c1cccc(Cl)c1 | 12.6 µM | 41.2% |  |
| O=C(NC(=S)Nc1cccc(C(F)(F)F)c1)c1cccc(Cl)c1 | 2.86 µM | 48.9% |  |
| O=C(NC(=S)Nc1ccc(Cl)c(Cl)c1)c1cccc(Cl)c1 |  | 39.4% | 36.7% |
| O=C(NC(=S)Nc1ccc(F)cc1)c1cccc(Cl)c1 | 2.91 µM |  |  |
| O=C(NC(=S)Nc1ccc([N+](=O)[O-])cc1)c1cccc(Cl)c1 |  | 32.7% | 28.1% |
| O=C(NC(=S)Nc1ccc(Cl)cc1Cl)c1cccc(Cl)c1 | 1.34 µM | 38.9% |  |
| O=C(NC(=S)Nc1ccccc1C(F)(F)F)c1cccc(Cl)c1 | 5.58 µM | 36.9% |  |
| O=C(NC(=S)Nc1cccc(Cl)c1)c1cccc(Cl)c1 |  | 52.9% | 29.1% |
| CN(C(=S)NC(=O)c1cccc(Cl)c1)c1ccccc1 | 17.5 µM | 45.1% |  |
| O=C(NC(=S)Nc1ccccc1Cl)c1cccc(Cl)c1 |  | 45.4% | 25.7% |
| O=C(NC(=S)Nc1ccc([N+](=O)[O-])cc1[N+](=O)[O-])c1cccc(Cl)c1 |  | 36.1% | 23.1% |
| COc1cccc(NC(=S)NC(=O)c2cccc(Cl)c2)c1 |  | 42.2% | 21.7% |
| Cc1cccc(NC(=S)NC(=O)c2cccc(Cl)c2)c1C | 4.45 µM | 41.7% |  |
| Cc1ccc(NC(=S)NC(=O)c2cccc(Cl)c2)cc1 | 12.4 µM | 39.4% |  |
| O=C(NC(=S)Nc1ncccn1)c1cccc(Cl)c1 | 2.11 µM | 57.2% |  |
| O=C(NC(=S)Nc1cccc2ccccc12)c1cccc(Cl)c1 |  | 42.2% | 37.1% |
| CC[C@]1(O)C[C@H]2CN(CCc3c([nH]c4ccccc34)[C@@](C(=O)OC)(c3cc4c(cc3OC)N(C=O)[C@H]3[C@@](O)(C(=O)OC)[C@H](OC(C)=O)[C@]5(CC)C=CCN6CC[C@]43[C@@H]65)C2)C1 [VINCRISTINE] |  | 74.6% |  |
| Cc1cc(C)c(NC(=S)NC(=O)c2cccc(Cl)c2)c(C)c1 | 1.23 µM | 43.7% |  |
